These results are taken from ChEMBL document CHEMBL2021835 (J Med Chem, 2012).

The source made the active and inactive calls. The rule behind the calls is not given here.

Data set [1] can be described thus: Cytotoxicity against human Bone marrow cells up to 160 uM after 72 hrs by alamar blue fluorescent staining. It is filed as cell-based. Conditions: bone marrow cell. A general note: The colour change of resazurin is a common sign of viable cells or microbes.
The nature of data set [2]: Disruption of preformed STAT5 homodimer in NIH3T3 cells co-expressing human EGFR nuclear extracts by electrophoretic mobility shift assay. Type of data set: cell-based.
Data set [3] concerns the target T1, Signal transducer and activator of transcription 5A (Homo sapiens) (UniProt P42229).
T1 sequence (whole entry): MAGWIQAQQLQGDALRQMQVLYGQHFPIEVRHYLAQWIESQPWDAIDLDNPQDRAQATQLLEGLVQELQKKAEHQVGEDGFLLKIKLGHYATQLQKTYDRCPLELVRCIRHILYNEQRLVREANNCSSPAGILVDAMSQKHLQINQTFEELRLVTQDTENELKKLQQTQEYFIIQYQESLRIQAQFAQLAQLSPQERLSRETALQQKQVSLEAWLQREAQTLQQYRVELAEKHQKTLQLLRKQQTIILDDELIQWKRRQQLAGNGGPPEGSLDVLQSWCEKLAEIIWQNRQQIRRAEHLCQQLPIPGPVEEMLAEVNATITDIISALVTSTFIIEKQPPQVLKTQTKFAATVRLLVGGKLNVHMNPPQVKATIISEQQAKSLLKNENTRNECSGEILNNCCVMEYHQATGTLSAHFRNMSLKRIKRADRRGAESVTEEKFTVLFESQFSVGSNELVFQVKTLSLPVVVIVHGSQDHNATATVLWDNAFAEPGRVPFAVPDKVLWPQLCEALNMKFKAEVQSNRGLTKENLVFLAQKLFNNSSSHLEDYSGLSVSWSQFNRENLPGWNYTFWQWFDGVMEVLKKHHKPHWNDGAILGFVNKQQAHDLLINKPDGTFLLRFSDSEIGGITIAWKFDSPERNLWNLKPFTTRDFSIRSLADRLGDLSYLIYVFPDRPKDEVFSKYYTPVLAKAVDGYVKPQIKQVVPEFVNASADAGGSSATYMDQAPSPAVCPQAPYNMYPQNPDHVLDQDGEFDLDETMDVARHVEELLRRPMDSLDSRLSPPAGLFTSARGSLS
As to the kind of experiment: Inhibition of STAT5-mediated MCL-1 expression in human K562 cells at 40 uM after 6 hrs by RT-PCR analysis. It is filed as cell-based. The gist of the method:
(§1)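 K562 cells were treated at 40 μM for 6 h. Transcript levels of the STAT5 target genes were measured by RT-PCR.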

In data set [4] the target is Bcr/Abl fusion protein (Homo sapiens) (UniProt P00519+P11274). As to the kind of experiment: Inhibition of BCR-ABL-mediated STAT5 phosphorylation in human K562 cells after 6 hrs by Western blotting analysis. It is filed as cell-based. The essentials: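 K562 cells were treated for 6 h and 1 × 10^7 cells were lysed in RIPA buffer. Lysates were run on SDS-PAGE and blotted to PVDF, blocked in 5% BSA/PBS-0.1% Tween 20, and probed for pSTAT5, STAT5, pSTAT3, STAT3 and GAPDH. Detection used HRP anti-rabbit with ECL, and bands were quantified by imaging.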

For data set [5], the target named is T1, Signal transducer and activator of transcription 5A (Homo sapiens). As to the kind of experiment: Inhibition of STAT5-mediated cyclin D2 expression in human K562 cells at 40 uM after 6 hrs by RT-PCR analysis. It is filed as cell-based. The gist of the method: as §1
Data set [6] concerns the target T2, Signal transducer and activator of transcription 1-alpha/beta (Homo sapiens, UniProt P42224).
T2 sequence (P42224 whole entry): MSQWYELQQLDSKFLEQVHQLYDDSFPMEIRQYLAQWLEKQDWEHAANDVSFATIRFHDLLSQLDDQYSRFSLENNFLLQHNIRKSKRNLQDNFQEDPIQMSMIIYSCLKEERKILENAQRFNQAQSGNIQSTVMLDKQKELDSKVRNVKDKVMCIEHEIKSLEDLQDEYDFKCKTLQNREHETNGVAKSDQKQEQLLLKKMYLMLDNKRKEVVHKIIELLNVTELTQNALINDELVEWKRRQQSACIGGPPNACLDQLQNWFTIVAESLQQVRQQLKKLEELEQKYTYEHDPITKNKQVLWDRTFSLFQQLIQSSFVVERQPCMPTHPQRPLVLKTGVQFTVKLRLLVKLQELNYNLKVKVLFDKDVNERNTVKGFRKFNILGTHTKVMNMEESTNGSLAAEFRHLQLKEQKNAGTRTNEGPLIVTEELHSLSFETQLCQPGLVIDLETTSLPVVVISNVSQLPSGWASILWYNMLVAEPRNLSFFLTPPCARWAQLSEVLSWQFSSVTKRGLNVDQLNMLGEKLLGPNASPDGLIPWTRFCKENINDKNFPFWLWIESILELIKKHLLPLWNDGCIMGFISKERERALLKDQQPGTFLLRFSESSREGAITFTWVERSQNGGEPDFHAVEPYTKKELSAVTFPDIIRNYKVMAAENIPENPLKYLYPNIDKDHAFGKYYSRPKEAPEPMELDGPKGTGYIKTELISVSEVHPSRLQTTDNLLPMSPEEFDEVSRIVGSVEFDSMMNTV
As to the kind of experiment: Displacement of fluorescent probe from the STAT1 after 15 mins by fluorescent polarization assay.

Data set [7] relates to K562. As to the kind of experiment: Induction of apoptosis in human K562 cells assessed as late apoptotic cells at 40 uM after 24 hrs using annexin-V FITC/PI double staining by flow cytometry (reference value: 5.6%). Type of data set: functional. For orientation: A flow cytometer gives signals particle by particle.

In general, IC50 refers to the concentration at which inhibition is half-maximal. A word on the Ki: it is the equilibrium dissociation constant of an inhibitor or competing ligand from its target.

Chain of Bcr/Abl fusion protein (Homo sapiens) (P00519 whole entry, looked up, the tested form may be a part): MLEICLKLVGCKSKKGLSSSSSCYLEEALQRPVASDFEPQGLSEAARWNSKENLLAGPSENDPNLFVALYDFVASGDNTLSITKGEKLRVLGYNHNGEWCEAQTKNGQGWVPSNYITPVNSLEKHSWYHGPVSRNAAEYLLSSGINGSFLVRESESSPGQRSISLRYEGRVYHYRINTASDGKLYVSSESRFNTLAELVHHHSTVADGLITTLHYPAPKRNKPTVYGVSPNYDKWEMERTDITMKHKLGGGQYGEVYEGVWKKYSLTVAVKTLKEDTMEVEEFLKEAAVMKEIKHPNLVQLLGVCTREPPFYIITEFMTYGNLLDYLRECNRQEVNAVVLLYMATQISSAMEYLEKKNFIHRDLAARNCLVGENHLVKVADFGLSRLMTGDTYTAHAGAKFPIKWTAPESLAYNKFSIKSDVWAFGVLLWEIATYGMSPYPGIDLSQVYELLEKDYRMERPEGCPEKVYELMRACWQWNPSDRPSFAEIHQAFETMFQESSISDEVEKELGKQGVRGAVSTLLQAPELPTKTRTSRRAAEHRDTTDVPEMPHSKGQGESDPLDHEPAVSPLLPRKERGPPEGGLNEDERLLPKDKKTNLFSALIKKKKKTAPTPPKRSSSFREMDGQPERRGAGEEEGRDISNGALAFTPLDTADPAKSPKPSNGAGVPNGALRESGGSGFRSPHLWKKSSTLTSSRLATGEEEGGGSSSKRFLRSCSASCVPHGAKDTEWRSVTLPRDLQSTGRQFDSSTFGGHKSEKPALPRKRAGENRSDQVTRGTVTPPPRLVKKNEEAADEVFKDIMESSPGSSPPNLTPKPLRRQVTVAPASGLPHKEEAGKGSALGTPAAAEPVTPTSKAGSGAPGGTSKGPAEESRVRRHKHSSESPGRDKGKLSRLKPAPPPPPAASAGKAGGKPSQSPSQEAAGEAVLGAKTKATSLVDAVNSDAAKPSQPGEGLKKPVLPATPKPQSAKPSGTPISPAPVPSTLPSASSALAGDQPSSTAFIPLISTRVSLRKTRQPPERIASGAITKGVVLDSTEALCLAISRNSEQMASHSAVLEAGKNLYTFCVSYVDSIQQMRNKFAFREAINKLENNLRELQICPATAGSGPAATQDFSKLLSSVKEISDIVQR
Chain of Bcr/Abl fusion protein (Homo sapiens) (P11274 whole entry, looked up, the tested form may be a part): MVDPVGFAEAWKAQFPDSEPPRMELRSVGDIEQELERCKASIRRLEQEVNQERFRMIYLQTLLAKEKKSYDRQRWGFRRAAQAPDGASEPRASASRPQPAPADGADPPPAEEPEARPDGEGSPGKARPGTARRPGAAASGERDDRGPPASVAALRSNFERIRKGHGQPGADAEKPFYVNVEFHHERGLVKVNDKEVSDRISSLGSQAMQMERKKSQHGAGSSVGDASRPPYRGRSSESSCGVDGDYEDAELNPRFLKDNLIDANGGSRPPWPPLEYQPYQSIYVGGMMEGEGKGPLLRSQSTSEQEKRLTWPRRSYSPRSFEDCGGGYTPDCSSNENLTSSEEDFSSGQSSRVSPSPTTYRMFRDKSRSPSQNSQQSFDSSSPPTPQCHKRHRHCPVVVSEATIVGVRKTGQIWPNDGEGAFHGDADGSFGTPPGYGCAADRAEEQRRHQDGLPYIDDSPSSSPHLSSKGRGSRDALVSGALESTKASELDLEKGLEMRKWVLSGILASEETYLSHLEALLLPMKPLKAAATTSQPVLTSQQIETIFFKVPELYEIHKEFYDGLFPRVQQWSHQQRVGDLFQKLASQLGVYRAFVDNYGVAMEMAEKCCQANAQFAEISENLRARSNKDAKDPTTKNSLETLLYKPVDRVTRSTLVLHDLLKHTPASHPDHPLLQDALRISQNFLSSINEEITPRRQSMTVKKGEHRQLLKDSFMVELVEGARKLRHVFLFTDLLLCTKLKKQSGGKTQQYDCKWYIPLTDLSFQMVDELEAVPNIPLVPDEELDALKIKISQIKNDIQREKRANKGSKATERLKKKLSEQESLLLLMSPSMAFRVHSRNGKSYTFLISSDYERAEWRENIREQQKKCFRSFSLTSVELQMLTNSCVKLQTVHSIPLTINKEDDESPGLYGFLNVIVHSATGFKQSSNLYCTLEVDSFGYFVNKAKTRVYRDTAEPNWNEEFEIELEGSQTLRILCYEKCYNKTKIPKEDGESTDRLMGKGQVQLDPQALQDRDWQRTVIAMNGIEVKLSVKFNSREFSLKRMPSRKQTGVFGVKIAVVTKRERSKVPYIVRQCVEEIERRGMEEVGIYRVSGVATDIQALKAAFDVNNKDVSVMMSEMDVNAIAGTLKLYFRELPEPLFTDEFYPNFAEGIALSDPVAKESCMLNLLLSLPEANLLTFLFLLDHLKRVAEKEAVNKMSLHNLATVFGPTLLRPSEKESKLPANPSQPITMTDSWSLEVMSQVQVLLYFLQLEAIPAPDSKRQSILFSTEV

For the compound `Cc1cc(C)c(S(=O)(=O)N(C)CC(=O)N(Cc2ccc(C3CCCCC3)cc2)c2ccc(C(=O)O)c(O)c2)c(C)c1`, the Activity entry in data set [1] is “Non-toxic”; in data set [7], 81.5%. In addition, the IC50 in data set [2] was 100 µM. Moreover, the inhibition result in data set [3] and in data set [5] was “Active” in each case. For the same compound, the inhibition entry in data set [4] was “Dose-dependent effect”. Moreover, in data set [6], the inhibition constant (Ki) came out at 9.7 µM.
